Experimental data published in ChEMBL document CHEMBL3588768, “Synthesis and bioactivity of tripolinolate A from Tripolium vulgare and its analogs” (Bioorg Med Chem Lett, 2015).
The source made the active and inactive calls. No cut-off for these calls is given here.

Experiments:
[1] = test system: Staphylococcus aureus; assay: Antimicrobial activity against Staphylococcus aureus after 5 to 12 hrs by micro broth dilution assay; format: functional, organism-based
[2] = test system: Escherichia coli; assay: Antimicrobial activity against Escherichia coli after 5 to 12 hrs by micro broth dilution assay; format: functional, organism-based
[3] = test system: U-251; assay: Antiproliferative activity against human U251 cells after 72 hrs by sulforhodamine B assay; format: functional, cell-based; settings: for IC50: U-251, 72 h
Outline: (§1)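 Sulforhodamine B assay on glioma (U251, U87-MG) and colorectal (HCT-15, SW620) cancer cells. Cells were exposed to a range of compound concentrations for 72 h, then stained with SRB. IC50 values were derived from the dose–response. Doxorubicin served as positive control.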

[4] = test system: HCT-15; assay: Antiproliferative activity against human HCT15 cells after 72 hrs by sulforhodamine B assay; format: functional, cell-based; settings: for IC50: HCT-15, 72 h; outline: as §1
[5] = test system: U-87 MG; assay: Antiproliferative activity against human U87MG cells after 72 hrs by sulforhodamine B assay; format: functional, cell-based, U-87MG ATCC; settings: for inhibition: U-87MG ATCC; outline: as §1
[6] = test system: SW-620; assay: Antiproliferative activity against human SW620 cells after 72 hrs by sulforhodamine B assay; format: functional, cell-based; settings: for IC50: SW-620, 72 h; outline: as §1
[7] = test system: U-87 MG; assay: Induction of apoptosis in human U87MG cells assessed as viable cells at 10 uM after 72 hrs by annexin V-FITC/PI staining-based flow cytometric analysis (reference value: 93.12%); format: functional, U-87MG ATCC; settings: read-out: Activity
[8] = test system: U-87 MG; assay: Induction of apoptosis in human U87MG cells assessed as early apoptotic cells at 10 uM after 72 hrs by annexin V-FITC/PI staining-based flow cytometric analysis (reference value: 3.41%); format: functional, U-87MG ATCC
[9] = test system: U-87 MG; assay: Induction of apoptosis in human U87MG cells assessed as necrotic cells at 10 uM after 72 hrs by annexin V-FITC/PI staining-based flow cytometric analysis (reference value: 0.24%); format: functional, U-87MG ATCC
[10] = test system: U-87 MG; assay: Induction of apoptosis in human U87MG cells assessed as late apoptotic cells at 10 uM after 72 hrs by annexin V-FITC/PI staining-based flow cytometric analysis (reference value: 3.23%); format: functional, U-87MG ATCC
[11] = test system: U-87 MG; assay: Induction of apoptosis in human U87MG cells assessed as total apoptotic cells at 10 uM after 72 hrs by annexin V-FITC/PI staining-based flow cytometric analysis (reference value: 6.64%); format: functional, U-87MG ATCC
[12] = test system: U-87 MG; assay: Induction of apoptosis in human U87MG cells assessed as total apoptotic cells at 40 uM after 72 hrs by annexin V-FITC/PI staining-based flow cytometric analysis (reference value: 6.64%); format: functional, U-87MG ATCC
[13] = test system: U-87 MG; assay: Induction of apoptosis in human U87MG cells assessed as late apoptotic cells at 40 uM after 72 hrs by annexin V-FITC/PI staining-based flow cytometric analysis (reference value: 3.23%); format: functional, U-87MG ATCC
[14] = test system: U-87 MG; assay: Induction of apoptosis in human U87MG cells assessed as viable cells at 40 uM after 72 hrs by annexin V-FITC/PI staining-based flow cytometric analysis (reference value: 93.12%); format: functional, U-87MG ATCC; settings: read-out: Activity
[15] = test system: U-87 MG; assay: Induction of apoptosis in human U87MG cells assessed as early apoptotic cells at 40 uM after 72 hrs by annexin V-FITC/PI staining-based flow cytometric analysis (reference value: 3.41%); format: functional, U-87MG ATCC
[16] = test system: U-87 MG; assay: Induction of apoptosis in human U87MG cells assessed as bright blue nuclear pyknosis at 20 uM by DAPI staining; format: functional, cell-based; settings: U-87MG ATCC
Outline: (§2)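 U87-MG glioma cells were exposed to compound at 20 µM for 72 h, then double-stained with DAPI and propidium iodide. Cells were viewed by fluorescence microscopy. Condensed bright-blue DAPI nuclei were scored as apoptotic; red PI-stained cells were scored as necrotic.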

[17] = test system: U-87 MG; assay: Induction of apoptosis in human U87MG cells assessed as necrotic cells at 40 uM after 72 hrs by annexin V-FITC/PI staining-based flow cytometric analysis (reference value: […]); format: functional, U-87MG ATCC
[18] = test system: U-87 MG; assay: Induction of apoptosis in human U87MG cells assessed as necrotic cells at 20 uM by PI staining; format: functional, cell-based; settings: U-87MG ATCC; outline: as §2
[19] = test system: U-87 MG; assay: Induction of apoptosis in human U87MG cells assessed as late apoptotic cells at 20 uM after 72 hrs by annexin V-FITC/PI staining-based flow cytometric analysis (reference value: 3.23%); format: functional, U-87MG ATCC
[20] = test system: U-87 MG; assay: Induction of apoptosis in human U87MG cells assessed as viable cells at 20 uM after 72 hrs by annexin V-FITC/PI staining-based flow cytometric analysis (reference value: 93.12%); format: functional, U-87MG ATCC; settings: read-out: Activity
[21] = test system: U-87 MG; assay: Induction of apoptosis in human U87MG cells assessed as early apoptotic cells at 20 uM after 72 hrs by annexin V-FITC/PI staining-based flow cytometric analysis (reference value: 3.41%); format: functional, U-87MG ATCC
[22] = test system: U-87 MG; assay: Induction of apoptosis in human U87MG cells assessed as total apoptotic cells at 20 uM after 72 hrs by annexin V-FITC/PI staining-based flow cytometric analysis (reference value: 6.64%); format: functional, U-87MG ATCC
[23] = test system: U-87 MG; assay: Induction of apoptosis in human U87MG cells assessed as necrotic cells at 20 uM after 72 hrs by annexin V-FITC/PI staining-based flow cytometric analysis (reference value: 0.24%); format: functional, U-87MG ATCC

Row | IC50 [3] | IC50 [4] | IC50 [5] | IC50 [6] | SMILES | inhibition [1] | inhibition [2] | also measured
1 | – | – | – | – | CC(C)[C@@H](C)/C=C/[C@@H](C)[C@H]1CCC2=C3C=CC4=CC(=O)CC[C@]4(C)[C@H]3CC[C@@]21C | inactive | inactive | –
2 | – | – | – | – | CCCCCC(=O)OC/C=C/c1ccc(OC(=O)CCCCC)c(OC)c1 | inactive | inactive | –
3 | 33.3 µM | 22.8 µM | 18.5 µM | 10.2 µM | CCCC(=O)OC/C=C/c1ccc(OC(C)=O)c(OC)c1 | inactive | inactive | –
4 | – | – | – | – | CCCCCCC(=O)OC/C=C/c1ccc(OC(=O)CCCCCC)c(OC)c1 | inactive | inactive | –
5 | – | – | – | – | CC(C)[C@H](C)/C=C/[C@@H](C)[C@H]1CCC2=C3C=CC4=CC(=O)CC[C@]4(C)[C@H]3CC[C@@]21C | inactive | inactive | –
6 | 2.2 µM | 1.13 µM | 0.93 µM | 1.33 µM | COc1cccc2c1C(=O)c1c(O)c3c(c(O)c1C2=O)C[C@@](O)(C(=O)CO)C[C@@H]3O[C@H]1C[C@H](N)[C@H](O)[C@H](C)O1 [DOXORUBICIN] | inactive | inactive | viability at 10 µM [7]: 68.2%; Activity [8]: 20.15%; Activity [9]: 0.6%; Activity [10]: 11.02%; Activity [11]: 31.17%
7 | 37.6 µM | 23.5 µM | 3.12 µM | 4.6 µM | O=c1c(O[C@@H]2O[C@H](CO)[C@@H](O)[C@H](O)[C@H]2O)c(-c2ccc(O)cc2)oc2cc(O)cc(O)c12 [ASTRAGALIN] | inactive | inactive | –
8 | – | – | – | – | CC[C@H](C)C(=O)OC/C=C/c1ccc(OC(=O)[C@@H](C)CC)c(OC)c1 | inactive | inactive | –
9 | – | – | – | – | CC1=C(C)C(=O)C(CC[C@](C)(O)CCC[C@H](C)CCC[C@H](C)CCCC(C)C)=C(C)C1=O | inactive | inactive | –
10 | – | – | – | – | COc1cc(/C=C/COC(=O)C(C)C)ccc1OC(C)=O | inactive | inactive | –
11 | – | – | – | – | CCCC(=O)OC/C=C/c1ccc(OC(=O)CC(C)C)c(OC)c1 | inactive | inactive | –
12 | – | – | – | – | COc1cc(/C=C/CO)ccc1O | inactive | inactive | –
13 | 52.6 µM | 29.6 µM | 28.8 µM | 47.4 µM | CCC(=O)OC/C=C/c1ccc(OC(=O)CC)c(OC)c1 | inactive | inactive | –
14 | – | – | – | – | O=C(/C=C/c1ccc(O)c(O)c1)O[C@@H]1C[C@](O)(C(=O)O)C[C@@H](OC(=O)/C=C/c2ccc(O)c(O)c2)[C@H]1O | inactive | inactive | –
15 | – | – | – | – | COc1cc(/C=C/COC(C)=O)ccc1OC(=O)C(C)C | inactive | inactive | –
16 | – | – | – | – | COC(=O)/C=C/c1ccc(O)c(OC)c1 | inactive | inactive | –
17 | – | – | – | – | CCCCCCCC(=O)OC/C=C/c1ccc(OC(=O)CCCCCCC)c(OC)c1 | inactive | inactive | –
18 | 9.71 µM | 3.26 µM | 1.06 µM | 0.36 µM | COc1cc(/C=C/COC(C)=O)ccc1OC(C)=O | inactive | inactive | Activity [12]: 57.33%; Activity [13]: 35.71%; viability at 40 µM [14]: 42.1%; inhibition [3]: Dose-dependent effect; Activity [15]: 21.62%; Activity [16]: Active; Activity [17]: 0.57%; inhibition [4]: Dose-dependent effect; Activity [18]: Active; inhibition [5]: Dose-dependent effect; inhibition [6]: Dose-dependent effect

Row | IC50 [3] | IC50 [4] | IC50 [5] | IC50 [6] | SMILES | inhibition [1] | inhibition [2] | also measured
19 | – | – | – | – | CCCCC(=O)OC/C=C/c1ccc(OC(=O)CCCC)c(OC)c1 | inactive | inactive | –
20 | – | – | – | – | CCC(=O)OC/C=C/c1ccc(OC(C)=O)c(OC)c1 | inactive | inactive | –
21 | 45.7 µM | 17.1 µM | 10.5 µM | 7.59 µM | CCCC(=O)Oc1ccc(/C=C/COC(C)=O)cc1OC | inactive | inactive | –
22 | 19.7 µM | 1.91 µM | 3.89 µM | 0.41 µM | CCCC(=O)c1c(O)cc(O)cc1O[C@@H]1O[C@H](CO)[C@@H](O)[C@H](O)[C@H]1O | inactive | inactive | –
23 | – | – | – | – | COc1cc(/C=C/C(=O)O)ccc1O | inactive | inactive | –
24 | 26.8 µM | 15.1 µM | 5.24 µM | 5.25 µM | CCCCCCCCCCCCCCCCCCCCOC(=O)/C=C/c1ccc(O)c(OC)c1 | inactive | inactive | –
25 | 27.8 µM | 22.5 µM | 8.02 µM | 5.85 µM | C/C(=C\CO)CCC[C@H](C)CCC[C@H](C)CCCC(C)C [TRANS-PHYTOL] | inactive | inactive | –
26 | > 50 µM | 28.8 µM | 17.3 µM | 7.85 µM | CCCC(=O)OC/C=C/c1ccc(OC(=O)CCC)c(OC)c1 | inactive | inactive | –
27 | – | – | – | – | CCCCCCCCCCCCCCCCCCCCOC(=O)/C=C/c1ccc(O)cc1 | inactive | inactive | –
28 | – | – | – | – | O=C(/C=C/c1ccc(O)c(O)c1)O[C@H]1[C@H](O)C[C@](O)(C(=O)O)C[C@H]1OC(=O)/C=C/c1ccc(O)c(O)c1 | inactive | inactive | –
29 | – | – | – | – | COc1cc(/C=C/COC(=O)CC(C)C)ccc1OC(=O)CC(C)C | inactive | inactive | –
30 | – | – | – | – | CCCC(=O)Oc1ccc(/C=C/COC(=O)CC(C)C)cc1OC | inactive | inactive | –
31 | – | – | – | – | CCC(=O)Oc1ccc(/C=C/COC(C)=O)cc1OC | inactive | inactive | –
32 | 12.9 µM | 4.58 µM | 0.48 µM | 0.99 µM | CC[C@H](C)C(=O)Oc1ccc(/C=C/COC(C)=O)cc1OC | inactive | inactive | Activity [19]: 36.12%; viability at 20 µM [20]: 54.5%; Activity [21]: 9.02%; Activity [22]: 45.14%; inhibition [3]: Dose-dependent effect; Activity [16]: Active; inhibition [4]: Dose-dependent effect; Activity [18]: Active; inhibition [5]: Dose-dependent effect; inhibition [6]: Dose-dependent effect; Activity [23]: 0.37%
33 | > 50 µM | 34.6 µM | 29.4 µM | 35.5 µM | COc1cc(/C=C/COC(=O)C(C)C)ccc1OC(=O)C(C)C | inactive | inactive | –
34 | – | – | – | – | O=C(/C=C/c1ccc(O)c(O)c1)O[C@@H]1[C@H](O)C[C@@](O)(C(=O)O)C[C@H]1OC(=O)/C=C/c1ccc(O)c(O)c1 | inactive | inactive | –
35 | 28.1 µM | 34.1 µM | 15 µM | 21.9 µM | CC[C@H](C)C(=O)OC/C=C/c1ccc(OC(C)=O)c(OC)c1 | inactive | inactive | –
